31 compounds from ChEMBL document CHEMBL5150051, “Identification and Characterization of a Novel Indoleamine 2,3-Dioxygenase 1 Protein Degrader for Glioblastoma” (J Med Chem, 2022) can be followed below.

The structures appear in SMILES notation.

Assay [1] deals with von Hippel-Lindau disease tumor suppressor/Indoleamine 2,3-dioxygenase 1 (Homo sapiens) (UniProt P14902+P40337). Put plainly: Protac activity at IDO1/VHL in IFNgamma-stimulated human U87 cells assessed as IDO1 degradation at 10 uM measured after 24 hrs by Western blotting analysis relative to control. It is filed as cell-based. An outline of the steps: (§1)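 U87 GBM cells primed with human IFNγ 50 ng/mL for 24 h, then exposed to PROTAC at 10 μM for 24 h. Lysates run on western blot; IDO1 bands quantified by densitometry and expressed as percent of normalized IDO1 protein level.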
Sequence of von Hippel-Lindau disease tumor suppressor/Indoleamine 2,3-dioxygenase 1 (Homo sapiens) (P14902 whole entry, looked up): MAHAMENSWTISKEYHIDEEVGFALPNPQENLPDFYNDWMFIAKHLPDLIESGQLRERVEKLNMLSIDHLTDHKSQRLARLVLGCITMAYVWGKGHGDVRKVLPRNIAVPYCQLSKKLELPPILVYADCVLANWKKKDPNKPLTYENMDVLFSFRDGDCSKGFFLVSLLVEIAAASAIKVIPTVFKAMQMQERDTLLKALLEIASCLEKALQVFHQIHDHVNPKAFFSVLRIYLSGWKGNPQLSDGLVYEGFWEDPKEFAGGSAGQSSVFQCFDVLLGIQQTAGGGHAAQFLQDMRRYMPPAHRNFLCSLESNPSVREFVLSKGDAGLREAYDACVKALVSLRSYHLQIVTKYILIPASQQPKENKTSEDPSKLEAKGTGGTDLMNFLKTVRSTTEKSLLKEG
Sequence of von Hippel-Lindau disease tumor suppressor/Indoleamine 2,3-dioxygenase 1 (Homo sapiens) (P40337 whole entry, looked up): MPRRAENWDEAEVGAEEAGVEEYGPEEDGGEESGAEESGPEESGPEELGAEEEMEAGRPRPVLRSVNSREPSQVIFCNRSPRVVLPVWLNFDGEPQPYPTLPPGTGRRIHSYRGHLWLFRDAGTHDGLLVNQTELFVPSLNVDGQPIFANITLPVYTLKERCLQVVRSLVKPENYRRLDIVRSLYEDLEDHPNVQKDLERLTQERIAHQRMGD

Assay [2] has as its target Protein cereblon/Indoleamine 2,3-dioxygenase 1 (Homo sapiens, UniProt P14902+Q96SW2). The assay can be described thus: Protac activity at IDO1/CRBN in IFNgamma-stimulated human U87 cells assessed as IDO1 degradation at 10 uM measured after 24 hrs by Western blotting analysis relative to control. It is filed as cell-based. In a few lines:
as §1
On the technique in general: A western blot detects proteins with antibodies after separation by electrophoresis.

Sequence of Protein cereblon/Indoleamine 2,3-dioxygenase 1 (P14902 whole entry, looked up): as the sequence (P14902 whole entry, looked up) above
Sequence of Protein cereblon/Indoleamine 2,3-dioxygenase 1 (Q96SW2 whole entry, looked up): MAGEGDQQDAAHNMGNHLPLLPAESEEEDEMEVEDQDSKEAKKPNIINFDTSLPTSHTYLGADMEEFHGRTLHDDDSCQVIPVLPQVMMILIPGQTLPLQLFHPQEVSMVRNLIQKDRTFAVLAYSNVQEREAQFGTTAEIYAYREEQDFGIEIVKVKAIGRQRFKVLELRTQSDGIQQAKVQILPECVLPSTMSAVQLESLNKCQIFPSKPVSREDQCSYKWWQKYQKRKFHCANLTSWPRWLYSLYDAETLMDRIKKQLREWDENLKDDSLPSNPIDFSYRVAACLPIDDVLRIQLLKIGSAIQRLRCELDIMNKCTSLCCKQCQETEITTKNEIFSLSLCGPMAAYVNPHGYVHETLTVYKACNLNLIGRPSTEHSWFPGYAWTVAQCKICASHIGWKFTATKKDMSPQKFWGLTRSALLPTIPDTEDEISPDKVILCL

For the compound `Cc1ncsc1-c1ccc(CNC(=O)[C@@H]2C[C@@H](O)CN2C(=O)[C@@H](NC(=O)C2(F)CC2)C(C)(C)C)c(OCCCCCCCCCOc2cc(NC(=O)[C@H](C)[C@H]3CC[C@@H](c4ccnc5ccc(F)cc54)CC3)ccc2Cl)c1`, the Activity in assay [1] amounted to 90%.
As to `Cc1ncsc1-c1ccc(CNC(=O)[C@@H]2C[C@@H](O)CN2C(=O)[C@@H](NCCCCCCCOc2ccc(NC(=O)[C@H](C)[C@H]3CC[C@@H](c4ccnc5ccc(F)cc54)CC3)cc2)C(C)(C)C)cc1`, in assay [1], the Activity was 0%.
On to `Cc1ncsc1-c1ccc(CNC(=O)[C@@H]2C[C@@H](O)CN2C(=O)[C@@H](NCCOCCOCCOCCOCCOCCOc2cccc(NC(=O)[C@H](C)[C@H]3CC[C@@H](c4ccnc5ccc(F)cc54)CC3)c2)C(C)(C)C)cc1`, for which the Activity in assay [1] was determined as 0%.
Same read-out and setting: then `Cc1ncsc1-c1ccc(CNC(=O)[C@H]2C[C@H](O)CN2C(=O)[C@H](NCCCCCCCCCOc2cc(NC(=O)[C@H](C)[C@H]3CC[C@@H](c4ccnc5ccc(F)cc54)CC3)ccc2Cl)C(C)(C)C)cc1`, with 3%.
For the compound `Cc1ncsc1-c1ccc(CNC(=O)[C@@H]2C[C@@H](O)CN2C(=O)[C@@H](NC(=O)C2(F)CC2)C(C)(C)C)c(OCCOCCCN2CCC(Oc3ccc(NC(=O)[C@H](C)[C@H]4CC[C@@H](c5ccnc6ccc(F)cc65)CC4)cc3)CC2)c1`, the Activity in assay [1] turned out to be 0%.
With `Cc1ncsc1-c1ccc(CNC(=O)[C@@H]2C[C@@H](O)CN2C(=O)[C@@H](NC(=O)C2(F)CC2)C(C)(C)C)c(OCCOCCOCCOCCOc2cc(NC(=O)[C@H](C)[C@H]3CC[C@@H](c4ccnc5ccc(F)cc54)CC3)ccc2Cl)c1`, the Activity in assay [1] amounted to 0%.
As to `Cc1ncsc1-c1ccc(CNC(=O)[C@@H]2C[C@@H](O)CN2C(=O)[C@@H](NC(=O)C2(F)CC2)C(C)(C)C)c(OCCOCCOCCOCCOCCOc2ccc(NC(=O)[C@H](C)[C@H]3CC[C@@H](c4ccnc5ccc(F)cc54)CC3)cc2)c1`, the Activity in assay [1] is 0%.
For the compound `Cc1ncsc1-c1ccc(CNC(=O)[C@@H]2C[C@@H](O)CN2C(=O)[C@@H](NCCOCCOCCOCCOCCOCCOc2cc(NC(=O)[C@H](C)[C@H]3CC[C@@H](c4ccnc5ccc(F)cc54)CC3)ccc2Cl)C(C)(C)C)cc1`, the Activity in assay [1] was 0%.
On the same count and under the same terms, for `Cc1ncsc1-c1ccc(CNC(=O)[C@@H]2C[C@@H](O)CN2C(=O)[C@@H](NC(=O)C2(F)CC2)C(C)(C)C)c(OCCCCCCCOc2ccc(NC(=O)[C@H](C)[C@H]3CC[C@@H](c4ccnc5ccc(F)cc54)CC3)cc2)c1` the value was 41%.
For the compound `Cc1ncsc1-c1ccc(CNC(=O)[C@H]2C[C@H](O)CN2C(=O)[C@H](NCCCCCCOc2cc(NC(=O)[C@H](C)[C@H]3CC[C@@H](c4ccnc5ccc(F)cc54)CC3)ccc2Cl)C(C)(C)C)cc1`, the Activity in assay [1] was 21%.
In the case of `Cc1ncsc1-c1ccc(CNC(=O)[C@@H]2C[C@@H](O)CN2C(=O)[C@@H](NC(=O)C2(F)CC2)C(C)(C)C)c(OCCOCCOc2cc(NC(=O)[C@H](C)[C@H]3CC[C@@H](c4ccnc5ccc(F)cc54)CC3)ccc2Cl)c1`, the Activity in assay [1] amounted to 23%.
For the compound `Cc1ncsc1-c1ccc(CNC(=O)[C@@H]2C[C@@H](O)CN2C(=O)[C@@H](NCCOCCOCCOCCOCCOc2ccc(NC(=O)[C@H](C)[C@H]3CC[C@@H](c4ccnc5ccc(F)cc54)CC3)cc2)C(C)(C)C)cc1`, the Activity in assay [1] stood at 0%.
As to `Cc1ncsc1-c1ccc(CNC(=O)[C@@H]2C[C@@H](O)CN2C(=O)[C@@H](NC(=O)C2(F)CC2)C(C)(C)C)c(OCCOCCOCCC(=O)N2CCC(Oc3ccc(NC(=O)[C@H](C)[C@H]4CC[C@@H](c5ccnc6ccc(F)cc65)CC4)cc3)CC2)c1`, the Activity in assay [1] is 3%.
For the compound `Cc1ncsc1-c1ccc(CNC(=O)[C@@H]2C[C@@H](O)CN2C(=O)[C@@H](NC(=O)C2(F)CC2)C(C)(C)C)c(OCCOCCOCCOCCOc2ccc(NC(=O)[C@H](C)[C@H]3CC[C@@H](c4ccnc5ccc(F)cc54)CC3)cc2)c1`, in assay [1], the Activity stood at 0%.
For `Cc1ncsc1-c1ccc(CNC(=O)[C@@H]2C[C@@H](O)CN2C(=O)[C@@H](NC(=O)C2(F)CC2)C(C)(C)C)c(OCCCCCCCCCCOc2ccc(NC(=O)[C@H](C)[C@H]3CC[C@@H](c4ccnc5ccc(F)cc54)CC3)cc2)c1`, in assay [1], the Activity came to 23%.
Turning to `Cc1ncsc1-c1ccc(CNC(=O)[C@@H]2C[C@@H](O)CN2C(=O)[C@@H](NC(=O)C2(F)CC2)C(C)(C)C)c(OCCOCCOCCC(=O)N2CC(Oc3ccc(NC(=O)[C@H](C)[C@H]4CC[C@@H](c5ccnc6ccc(F)cc65)CC4)cc3)C2)c1`, the Activity in assay [1] turned out to be 91%.
On to `C[C@@H](C(=O)Nc1ccc(OC2CN(C(=O)CCOCCNc3cccc4c3C(=O)N(C3CCC(=O)NC3=O)C4=O)C2)cc1)[C@H]1CC[C@@H](c2ccnc3ccc(F)cc32)CC1` (stereo partly specified), for which the Activity in assay [2] stood at 90%.
With `C[C@@H](C(=O)Nc1ccc(Cl)c(OCCCCCCCCCOc2cccc3c2C(=O)N(C2CCC(=O)NC2=O)C3=O)c1)[C@H]1CC[C@@H](c2ccnc3ccc(F)cc32)CC1` (stereo partly specified), in assay [2], the Activity was 16%.
The same measure, in the same setting: for `C[C@@H](C(=O)Nc1ccc(OCCOCCOCCNC(=O)COc2cccc3c2C(=O)N(C2CCC(=O)NC2=O)C3=O)cc1)[C@H]1CC[C@@H](c2ccnc3ccc(F)cc32)CC1` (stereo partly specified) the value was 47%; for `C[C@@H](C(=O)Nc1ccc(OCCCCOc2cccc3c2C(=O)N(C2CCC(=O)NC2=O)C3=O)cc1)[C@H]1CC[C@@H](c2ccnc3ccc(F)cc32)CC1` (stereo partly specified), 0%; for `C[C@@H](C(=O)Nc1ccc(OCCOCCOc2cccc3c2C(=O)N(C2CCC(=O)NC2=O)C3=O)cc1)[C@H]1CC[C@@H](c2ccnc3ccc(F)cc32)CC1` (stereo partly specified), 18%.
As to `C[C@@H](C(=O)Nc1ccc(OCCCCCCCCCCNc2cccc3c2C(=O)N(C2CCC(=O)NC2=O)C3=O)cc1)[C@H]1CC[C@@H](c2ccnc3ccc(F)cc32)CC1` (stereo partly specified), in assay [2], the Activity was found to be 0%.
On to `C[C@@H](C(=O)Nc1ccc(OCCCCCCCNC(=O)COc2cccc3c2C(=O)N(C2CCC(=O)NC2=O)C3=O)cc1)[C@H]1CC[C@@H](c2ccnc3ccc(F)cc32)CC1` (stereo partly specified), for which, in assay [2], the Activity stood at 0%.
As for `C[C@@H](C(=O)Nc1ccc(OCCOCCNc2cccc3c2C(=O)N(C2CCC(=O)NC2=O)C3=O)cc1)[C@H]1CC[C@@H](c2ccnc3ccc(F)cc32)CC1` (stereo partly specified), in assay [2], the Activity was 23%.
As to `C[C@@H](C(=O)Nc1ccc(OC2CN(CCCOCCOCCNC(=O)COc3cccc4c3C(=O)N(C3CCC(=O)NC3=O)C4=O)C2)cc1)[C@H]1CC[C@@H](c2ccnc3ccc(F)cc32)CC1` (stereo partly specified), the Activity in assay [2] stood at 0%.
As to `C[C@@H](C(=O)Nc1ccc(OC2CCN(C(=O)CCOCCNC(=O)COc3cccc4c3C(=O)N(C3CCC(=O)NC3=O)C4=O)CC2)cc1)[C@H]1CC[C@@H](c2ccnc3ccc(F)cc32)CC1` (stereo partly specified), in assay [2], the Activity is 38%.
Turning to `C[C@@H](C(=O)Nc1ccc(Cl)c(OCCOCCNc2cccc3c2C(=O)N(C2CCC(=O)NC2=O)C3=O)c1)[C@H]1CC[C@@H](c2ccnc3ccc(F)cc32)CC1` (stereo partly specified), the Activity in assay [2] is 66%.
As for `C[C@@H](C(=O)Nc1ccc(OCCOCCOCCOCCOCCOc2cccc3c2C(=O)N(C2CCC(=O)NC2=O)C3=O)cc1)[C@H]1CC[C@@H](c2ccnc3ccc(F)cc32)CC1` (stereo partly specified), the Activity in assay [2] worked out at 0%.
With `C[C@@H](C(=O)Nc1ccc(OC2CN(C(=O)CCOCCOCCOc3cccc4c3C(=O)N(C3CCC(=O)NC3=O)C4=O)C2)cc1)[C@H]1CC[C@@H](c2ccnc3ccc(F)cc32)CC1` (stereo partly specified), in assay [2], the Activity is 74%.
Consider `C[C@@H](C(=O)Nc1ccc(OC2CCN(CCCOCCNC(=O)COc3cccc4c3C(=O)N(C3CCC(=O)NC3=O)C4=O)CC2)cc1)[C@H]1CC[C@@H](c2ccnc3ccc(F)cc32)CC1` (stereo partly specified), for which the Activity in assay [2] was determined as 66%.
As for `C[C@@H](C(=O)Nc1ccc(Cl)c(OCCOCCOCCOCCOCCNC(=O)COc2cccc3c2C(=O)N(C2CCC(=O)NC2=O)C3=O)c1)[C@H]1CC[C@@H](c2ccnc3ccc(F)cc32)CC1` (stereo partly specified), the Activity in assay [2] is 0%.
